Measurements as given in ChEMBL document CHEMBL5380827, “Structure-Based Design of Y-Shaped Covalent TEAD Inhibitors” (J Med Chem, 2023).

How the values were obtained:
[1] = Inhibition of TEAD transcriptional activity in human NCI-H226 cells assessed as luciferase activity measured for 3 days by reporter gene assay; format: cell-based; details: NCI-H226, 72 h
Summary of the method: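 NCI-H226 cells transduced with a pan-TEAD response element luciferase reporter lentivirus (8 μg/mL polybrene) and puromycin-selected. Seeded at 1000 cells per well in 384-well plates and treated with inhibitor for 3 days. Luciferase read with One-Glo and normalized to CellTiter-Glo viability.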

[2] = Inhibition of N-terminal His6-tagged human recombinant TEAD4 (209 to 427 residues)/ recombinant YBD (unknown origin) incubated for 5 hrs by TR-FRET assay
Summary of the method: (§1)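 His-tagged TEAD YAP-binding domain protein (100 nM), expressed in Rosetta(DE3) pLysS and purified by cobalt resin then gel filtration. Protein preincubated with inhibitor for 5 h in 50 mM HEPES pH 7.5, 200 mM NaCl, 0.1% Pluronic F-68. Then 800 nM tracer WZJ-10 and anti-6His Tb cryptate (50 ng/mL final) added; TR-FRET read at 490/520 nm. Mean ± SEM of two experiments, each in biological triplicate.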

[3] = Inhibition of N-terminal GST/His6-tagged human recombinant TEAD1 (209 to 424 residues)/YBD (unknown origin) incubated for 5 hrs by TR-FRET assay; summary of the method: as §1
[4] = Inhibition of N-terminal His6-tagged human recombinant TEAD2 (217 to 447 residues)/ recombinant YBD (unknown origin) incubated for 5 hrs by TR-FRET assay; summary of the method: as §1
[5] = Inhibition of N-terminal His6-tagged human recombinant TEAD3 (216 to 434 residues)/ recombinant YBD (unknown origin) incubated for 5 hrs by TR-FRET assay; summary of the method: as §1
NCI-H226 = assay: Antiproliferative activity against human NCI-H226 cells assessed as reduction in cell viability measured for 5 days by celliter-glo assay; format: functional, cell-based; details: NCI-H226, 120 h
Summary of the method: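 NCI-H226 mesothelioma cells grown in RPMI1640 with 10% FBS and 1% penicillin/streptomycin, seeded at 100 cells per well in 384-well plates. Inhibitor added by digital dispenser, 5-day incubation. CellTiter-Glo luminescence read after 20 min, normalized to DMSO-treated samples. Mean ± SD of n = 3 biological independent samples.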

[6] = Antiproliferative activity against human 94T778 cells assessed as reduction in cell viability measured for 5 days by celliter-glo assay; format: functional, cell-based; details: 94T778, 120 h
Summary of the method: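 94T778 well-differentiated liposarcoma cells grown in RPMI1640 with 10% FBS and 1% penicillin/streptomycin. Treated with inhibitor for 5 days and viability read as CellTiter-Glo luminescence. Mean ± SD of n = 3 biological independent samples.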

| Structure (SMILES) | IC50 [1] [nM] | IC50 [2] [nM] | IC50 [3] [nM] | IC50 [4] [nM] | IC50 [5] [nM] | IC50 (NCI-H226) [nM] | IC50 [6] [nM] |
| --- | --- | --- | --- | --- | --- | --- | --- |
| CC#CC(=O)N1C[C@@H](n2cc(-c3cccnc3)nn2)[C@H](OCc2ccc(C(F)(F)F)cc2)C1 | 229 | > 10000 | 44 | 459 | 47 | – | – |
| CN(C)C/C=C/C(=O)N1C[C@@H](n2cc(-c3cccnc3)nn2)[C@H](OCc2ccc(C(F)(F)F)cc2)C1 | 1710 | > 10000 | 1030 | > 10000 | 1640 | – | – |
| C=C(C(=O)N1C[C@@H](n2cc(-c3cccnc3)nn2)[C@H](OCc2ccc(C(F)(F)F)cc2)C1)C(F)(F)F | 2740 | > 10000 | 42 | 19 | 19 | – | – |
| C=C(F)C(=O)N1C[C@@H](Nc2ncccn2)[C@H](OCc2ccc(C(F)(F)F)cc2)C1 | 17 | 71 | 47 | 275 | 32 | 24 | 40 |
| Cc1cccc([C@H](C)NC(=O)c2ccc3c(-c4ccc(C(F)(F)F)cc4)cccc3c2)n1 | – | 35 | 31 | 40 | 19 | – | – |
| C=CC(=O)N1C[C@@H](n2cc(-c3cccnc3)nn2)[C@H](OCC23CC4CC(CC(C4)C2)C3)C1 (mixture of isomers) | 1380 | 604 | 118 | 26 | 38 | – | – |
| C=CC(=O)N1C[C@@H](OCc2ccc(C(F)(F)F)cc2)[C@H](c2ccc(S(C)(=O)=O)cc2)C1 (racemic) | 153 | 83 | 51 | 305 | 51 | – | – |
| C=CC(=O)N1CC[C@@H](OCc2ccc(C(F)(F)F)cc2)[C@H](Nc2ncc(F)cn2)C1 (racemic) | 171 | 427 | 56 | 1240 | 121 | 246 | 1020 |
| C=CC(=O)N1C[C@@H](n2cc(-c3cccnc3)nn2)[C@H](OCC2CCC(F)(F)CC2)C1 (racemic) | 467 | 685 | 264 | 50 | 68 | – | – |
| C=CC(=O)N1C[C@@H](n2cccn2)[C@H](OCc2ccc(C(F)(F)F)cc2)C1 (racemic) | 131 | 111 | 56 | 178 | 36 | 368 | 258 |
| C=CC(=O)N1C[C@@H](n2ncccc2=O)[C@H](OCc2ccc(C(F)(F)F)cc2)C1 (racemic) | 90 | 98 | 42 | 103 | 50 | 150 | 214 |
| C=CC(=O)N1CCN(c2ncccn2)CC(OCc2ccc(C(F)(F)F)cc2)C1 (racemic) | 522 | 236 | 80 | 578 | 429 | – | – |
| C=CC(=O)N1C[C@@H](Nc2ncccn2)[C@H](OCc2ccc(C(F)(F)F)cc2)C1 (racemic) | 14 | 25 | 29 | 9 | 30 | 16 | 34 |
| C=CC(=O)N1C[C@@H](Nc2ncc(F)cn2)[C@H](OCc2ccc(C(F)(F)F)cc2)C1 (racemic) | 16 | 21 | 30 | 17 | 26 | 28 | 114 |
| C=CC(=O)N1C[C@@H](Cc2ccccn2)[C@H](OCc2ccc(C(F)(F)F)cc2)C1 (racemic) | 58 | 62 | 33 | 192 | 48 | 186 | 612 |
| C=CC(=O)N1C[C@@H](n2ccnn2)[C@H](OCc2ccc(C(F)(F)F)cc2)C1 (racemic) | 153 | 406 | 31 | 79 | 20 | – | – |

Continued, in another order:

| IC50 [1] [nM] | IC50 [2] [nM] | IC50 [3] [nM] | IC50 [4] [nM] | IC50 [5] [nM] | IC50 (NCI-H226) [nM] | Structure (SMILES) | IC50 [6] [nM] |
| --- | --- | --- | --- | --- | --- | --- | --- |
| 86 | 467 | 29 | 197 | 31 | 131 | C=C(F)C(=O)N1C[C@@H](n2cc(-c3cccnc3)nn2)[C@H](OCc2ccc(C(F)(F)F)cc2)C1 | 173 |
| 670 | 2480 | 207 | 230 | 144 | – | C=CC(=O)N1C[C@@H](n2cc(-c3cccnc3)nn2)[C@H](OCc2ccc(C(F)(F)F)cn2)C1 (racemic) | – |
| 106 | 25 | 37 | 49 | 26 | 63 | C=CC(=O)N1C[C@@H](n2cc(-c3cccnc3)nn2)[C@H](OCc2ccc(C(F)(F)F)cc2)C1 (racemic) | 173 |
| 2210 | > 10000 | 391 | 911 | 834 | – | C=CC(=O)N1C[C@@H](n2cc(-c3cccnc3)nn2)[C@H](OCc2ccc(C(F)(F)F)nc2)C1 (racemic) | – |
| 985 | > 10000 | 425 | 230 | 426 | – | C=CC(=O)N1C[C@@H](n2cc(-c3cccnc3)nn2)[C@H](OCc2cc(Cl)cc(C(F)(F)F)c2)C1 (racemic) | – |
| 206 | 718 | 40 | 103 | 51 | – | C=CC(=O)N1C[C@@H](n2cc(-c3ccncn3)nn2)[C@H](OCc2ccc(C(F)(F)F)cc2)C1 (racemic) | – |
| 1720 | 4430 | 100 | 604 | 215 | – | C=CC(=O)N1C[C@@H](n2cc(-c3cccnc3)nn2)[C@H](OCc2cc(C(F)(F)F)ccc2Cl)C1 (racemic) | – |
